Reference: ChEMBL document CHEMBL1135484, “Structural features of azidopyridinyl neonicotinoid probes conferring high affinity and selectivity for mammalian alpha4beta2 and Drosophila nicotinic receptors” (J Med Chem, 2002)

Experiments:
[1] = target: Neuronal acetylcholine receptor; alpha4/beta2; assay: Potency to displace [3H]nicotine binding to Nicotinic acetylcholine receptor alpha4-beta2 immuno-isolated from M10 cells; assay type: cell-based, Gallus gallus
[2] = Potency to displace [3H]IMI binding to Nicotinic acetylcholine receptor from Drosophila head membranes; parameters: species or system Drosophila melanogaster
Procedure, shortened: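 Drosophila head membranes as receptor source, competition against [3H]IMI binding; IC50 (concentration giving 50% inhibition of specific binding) fitted by iterative nonlinear least-squares regression.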

Drosophila melanogaster = assay: Selectivity ratio of Ki of Nicotinic acetylcholine receptor of Drosophila to Nicotinic acetylcholine receptor alpha4-beta2

| Compound | Ki [1] [nM] | Ki [2] [nM] | Selectivity (Drosophila melanogaster) |
| --- | --- | --- | --- |
| [N-]=[N+]=Nc1cc(Cn2ccsc2=N)cnc1Cl | 0.47 | 750 | 1600 |
| [N-]=[N+]=Nc1cc(Cn2ccs/c2=N\[N+](=O)[O-])cnc1Cl | 170 | 3.9 | 44 |
| [N-]=[N+]=Nc1cc(CN2CCN=C2N)cnc1Cl | 2.6 | 5700 | 2190 |
| O=[N+]([O-])/N=C1\NCCN1Cc1ccc(Cl)nc1 [IMIDACLOPRID] | – | 2.2 | 327 |
| [N-]=[N+]=Nc1cncc(Cn2ccsc2=N)c1 | 8.3 | 7200 | 867 |
| [N-]=[N+]=Nc1ccncc1Cn1ccnc1N[N+](=O)[O-] | 95800 | 3600 | 27 |
| O=[N+]([O-])NC1=NCCN1Cc1ccc(Cl)nc1 [IMIDACLOPRID] | 720 | – | – |
| N#C/N=c1\sccn1Cc1ccc(Cl)nc1 [THIACLOPRID OLEFIN] | 120 | 1.4 | 86 |
| [N-]=[N+]=Nc1cc(Cl)ncc1Cn1ccsc1=N | 110 | 3200 | 29 |
| [N-]=[N+]=Nc1cc(Cl)ncc1Cn1ccnc1N[N+](=O)[O-] | 16900 | 460 | 37 |
| [N-]=[N+]=Nc1cncc(Cn2ccnc2N[N+](=O)[O-])c1 | 5400 | 540 | 10 |
| [N-]=[N+]=Nc1ccncc1Cn1ccsc1=N | 820 | 30000 | 36 |
| Clc1ccc(C2CC3CCC2N3)cn1 (stereo unspecified) [EPIBATIDINE] | – | 220 | – |
| [N-]=[N+]=Nc1cc(CN2CCN/C2=N\[N+](=O)[O-])cnc1Cl [5-AZIDOIMIDACLOPRID] | – | 24 | 14 |
| N=C1NCCN1Cc1ccc(Cl)nc1 [DESNITROIMIDACLOPRID] | 2.2 | 800 | 364 |
| O=[N+]([O-])/N=c1\sccn1Cc1ccc(Cl)nc1 | 170 | 0.35 | 486 |
| [N-]=[N+]=Nc1cc(CN2CCNC2=N[N+](=O)[O-])cnc1Cl [5-AZIDOIMIDACLOPRID] | 340 | – | – |
| N=c1sccn1Cc1ccc(Cl)nc1 | 0.39 | 100 | 256 |
| [N-]=[N+]=Nc1cc(Cn2ccnc2N[N+](=O)[O-])cnc1Cl | 300 | 13 | 23 |
| O=[N+]([O-])Nc1nccn1Cc1ccc(Cl)nc1 [DEHYDROIMIDACLOPRID] | 470 | 0.85 | 553 |
| N#C/N=c1\sccn1Cc1cnc(Cl)c(N=[N+]=[N-])c1 | 120 | 28 | 4.3 |
| CN1CCC[C@H]1c1cccnc1 [NICOTINE] | – | 2000 | – |
